Measurements as given in paper PMC4758401 (Diabetes, Obesity & Metabolism, 2015).
Where two headings read alike, the source gives them in different places.

Legend:
Assay type in all cases: in vivo, patients with type 1 diabetes
plasma glucose = tested on: plasma glucose
glucagon = details: for Reduction of AUC0–3 h for glucagon: p < 0.05
Outline: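 Same crossover design: test compound at 6, 9 or 12 mcg/U insulin or volume-matched placebo, each injected separately alongside subcutaneous regular insulin (30% reduced dose) just before a standard 600-kcal breakfast. Plasma immunoreactive glucagon was measured by radioimmunoassay in samples taken at −15, −5, 15, 30, 45, 60, 90, 120, 150 and 180 min. Incremental AUC0–3 h from baseline was compared with placebo by a linear mixed-effects model (sequence, period, treatment, random patient), two-sided 0.05.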

[1] = Adverse events and hypoglycaemia
Outline: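 Four-way crossover in adults with type 1 diabetes, one visit per arm over 4 weeks. Before a 600-kcal breakfast, each arm received subcutaneous regular insulin at 30% below the usual rapid-analogue dose, plus a separate masked injection of test compound (6, 9 or 12 mcg/U insulin) or volume-matched placebo. Symptomatic hypoglycaemia was tracked for 24 h after dosing; adverse events were recorded on- and off-treatment.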

[2] = all ratios (6, 9 or 12 mcg/unit insulin)

CC[C@H](C)[C@H](NC(=O)[C@@H]1CCCN1C(=O)CNC(=O)[C@H](Cc1ccccc1)NC(=O)[C@H](CC(N)=O)NC(=O)[C@H](CC(N)=O)NC(=O)[C@H](CO)NC(=O)[C@H](CO)NC(=O)[C@H](Cc1c[nH]cn1)NC(=O)[C@@H](NC(=O)[C@H](CC(C)C)NC(=O)[C@H](Cc1ccccc1)NC(=O)[C@H](CC(N)=O)NC(=O)[C@H](C)NC(=O)[C@H](CC(C)C)NC(=O)[C@H](CCCNC(=N)N)NC(=O)[C@H](CCC(N)=O)NC(=O)[C@@H](NC(=O)[C@H](C)NC(=O)[C@@H]1CSSC[C@H](NC(=O)[C@@H](N)CCCCN)C(=O)N[C@@H](CC(N)=O)C(=O)N[C@@H]([C@@H](C)O)C(=O)N[C@@H](C)C(=O)N[C@@H]([C@@H](C)O)C(=O)N1)[C@@H](C)O)C(C)C)C(=O)N[C@@H](CC(C)C)C(=O)N1CCC[C@H]1C(=O)N1CCC[C@H]1C(=O)N[C@H](C(=O)N[C@@H](CC(N)=O)C(=O)N[C@H](C(=O)NCC(=O)N[C@@H](CO)C(=O)N[C@@H](CC(N)=O)C(=O)N[C@H](C(=O)N[C@@H](Cc1ccc(O)cc1)C(N)=O)[C@@H](C)O)C(C)C)[C@@H](C)O [pramlintide]
Reduction of AUC0–3 h for glucose (plasma glucose; 6 mcg/U ratio vs placebo/insulin, p < 0.001): 60% | Glucose incremental AUC0–3 h, LS mean difference (plasma glucose; 6 mcg–placebo, p <0.001): -205.98 mg·h/dL | Glucose incremental AUC0–3 h, LS mean difference (plasma glucose; 6–9 mcg, p 0.890): -6.04 mg·h/dL | Glucose incremental AUC0–3 h, LS mean difference (plasma glucose; 6–12 mcg, p 0.343): 40.63 mg·h/dL | Glucose incremental AUC0–3 h, LS mean difference (plasma glucose; 9 mcg–placebo, p <0.001): -199.93 mg·h/dL | Glucose incremental AUC0–3 h, LS mean difference (plasma glucose; 9–12 mcg, p 0.280): 46.67 mg·h/dL | Glucose incremental AUC0–3 h, LS mean difference (plasma glucose; 12 mcg–placebo, p <0.001): -246.60 mg·h/dL | Reduction of 0–3‐h glucose increments (plasma glucose; [2]): > 50% | Reduction of AUC0–3 h for glucagon (glucagon; 6 mcg/U ratio vs placebo/insulin): 57% | Glucagon incremental AUC0–3 h, LS mean difference (glucagon; 6 mcg–placebo, p 0.041): -14.23 pg·h/mL | Glucagon incremental AUC0–3 h, LS mean difference (glucagon; 6–9 mcg, p 0.934): 0.57 pg·h/mL | Glucagon incremental AUC0–3 h, LS mean difference (glucagon; 6–12 mcg, p 0.945): -0.47 pg·h/mL | Reduction of AUC0–3 h for glucagon (glucagon; 9 mcg/U ratio vs placebo/insulin): 59% | Glucagon incremental AUC0–3 h, LS mean difference (glucagon; 9 mcg–placebo, p 0.034): -14.80 pg·h/mL | Glucagon incremental AUC0–3 h, LS mean difference (glucagon; 9–12 mcg, p 0.879): -1.05 pg·h/mL | Reduction of AUC0–3 h for glucagon (glucagon; 12 mcg/U ratio vs placebo/insulin): 55% | Glucagon incremental AUC0–3 h, LS mean difference (glucagon; 12 mcg–placebo, p 0.046): -13.75 pg·h/mL | Reduction of 0–3‐h glucagon increments (glucagon; [2]): > 50% | Tolerability ([1]; all ratios (6, 9, 12 mcg/U insulin), single meal-time injection): well tolerated | Symptomatic hypoglycaemia ([1]; during the 24‐h period after pramlintide administration, all ratios): No symptomatic hypoglycaemia occurred | Nausea ([1]; one patient, accompanying each pramlintide/insulin ratio, able to complete each test meal): mild nausea | Mild, asymptomatic hypoglycaemia between test meal days ([1]; one patient, after pramlintide 12 mcg/U): hypoglycaemia 5 and 7 days after receiving pramlintide 12 mcg/U
